The subject of assay [1] is A549. Briefly: Antimitotic activity against human A549 cells assessed as cell mitotic arrest at 10 uM after 22 hrs by DAPI/FITC staining-based laser fluorescence confocal microscopic analysis (reference value: 1.1 %). The assay is classed as functional.
The test system of assay [2] is A549. As to the kind of experiment: Antimitotic activity against human A549 cells assessed as cell mitotic arrest at 5 uM after 22 hrs by DAPI/FITC staining-based laser fluorescence confocal microscopic analysis (reference value: 1.1 %). The assay is classed as functional.
Assay [3] relates to A549. Briefly: Antitumor activity against human A549 cells xenografted in BALB/c nude mouse assessed as tumor growth inhibition at 100 mg/kg, ig measured on day 16. The assay is classed as functional. The note with it: A549, po, 384 h, route intragastric, read-out: TGI. The procedure, abridged: (§1)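 Male BALB/c nude mice, 5 weeks old (18–20 g), implanted subcutaneously in the right armpit with A549 tumor fragments (3 mm3). On day 13, at 100–200 mm3, daily intragastric dosing began: 100 or 500 mg/kg test compound, or 30 mg/kg paclitaxel, in Tween-80 diluted with saline. Vehicle given ip. Tumor volume and body weight followed; n = 6; inhibition rate at day 16.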
Background: A xenograft is tissue or cells of one species grown in another, often human tumour cells in immunodeficient mice.

The test system of assay [4] is A549. As to the kind of experiment: Cell cycle arrest in human A549 cells assessed as accumulation at G2/M phase at 5 uM after 24 hrs by propidium iodide staining-based flow cytometry (reference value: 2.78 %). The assay is classed as functional. On the technique in general: A flow cytometer gives signals particle by particle.
For assay [5], the system named is A549. As to the kind of experiment: Cell cycle arrest in human A549 cells assessed as accumulation at G2/M phase at 1 uM after 24 hrs by propidium iodide staining-based flow cytometry (reference value: 2.78 %). The assay is classed as functional.
The subject of assay [6] is A549. As to the kind of experiment: Cell cycle arrest in human A549 cells assessed as accumulation at S phase at 10 uM after 24 hrs by propidium iodide staining-based flow cytometry (reference value: 9.12 %). In kind it is functional.
Assay [7] concerns A549. As to the kind of experiment: Cell cycle arrest in human A549 cells assessed as accumulation at G1 phase at 10 uM after 24 hrs by propidium iodide staining-based flow cytometry (reference value: 87.56 %). The assay is classed as functional.
Another assay deals with Tubulin (Homo sapiens) (UniProt P68371+Q9H4B7+P0DPH7+P68366+Q13509+Q71U36+P04350+Q3ZCM7+P07437+P68363+Q9BQE3+Q6PEY2+Q13885+Q9BVA1+Q9BUF5). Briefly: Activation of tubulin (unknown origin) polymerization at 10 uM. The assay is classed as protein-complex assay. In short, it runs like this: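 Purified brain tubulin (kit), final 3.0 mg/mL, in 80.0 mM PIPES sesquisodium pH 6.9, 2.0 mM MgCl2, 0.5 mM EGTA, 1 mM GTP, 10.2% glycerol; components prewarmed to 37 °C, reaction started by adding tubulin. A340 read each minute for 1 h. Single-point % stimulation used 10 μM compound; EC50 from 3.75, 7.5, 15, 30, 60 μM.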

A further assay deals with SW480. Briefly: Cytotoxicity against human SW480 cells after 48 hrs by MTT assay. The assay is classed as functional, cell-based. The note with it: Homo sapiens, SW480, 48 h. In short, it runs like this: (§2)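 Log-phase cells (40000–50000 cells/mL) grown in DMEM with 10% fetal calf serum (5% CO2, 37 °C) and exposed 48 h to five concentrations, 3–5 replicates. Read-out was MTT with absorbance at 570 nm; IC50 reported as mean ± SD of three independent experiments. Resistant A549 and HeLa sublines were made by stepwise paclitaxel selection; resistance index = IC50(resistant)/IC50(sensitive).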
(Tetrazolium dyes change colour on reduction, which living cells bring about.)

The subject of the next assay is HeLa. As to the kind of experiment: Cytotoxicity against human HeLa cells after 48 hrs by MTT assay. The assay is classed as functional, cell-based. Particulars: Homo sapiens, HeLa, 48 h. The procedure, abridged: as §2
Assay [8] deals with A549. Briefly: Induction of apoptosis in human A549 cells assessed as viable cells at 5 uM after 24 hrs by annexin V-FITC/propidium iodide staining-based flow cytometry (reference value: 94.08%). The assay is classed as functional. Particulars: A549, 24 h, read-out: Activity.
The test system of assay [9] is A549. Briefly: Induction of apoptosis in human A549 cells assessed as viable cells at 1 uM after 24 hrs by annexin V-FITC/propidium iodide staining-based flow cytometry (reference value: 94.08%). In kind it is functional. The note with it: A549, 24 h, read-out: Activity.
The test system of assay [10] is A549. Briefly: Induction of apoptosis in human A549 cells assessed as late apoptotic cells at 10 uM after 24 hrs by annexin V-FITC/propidium iodide staining-based flow cytometry (reference value: 1.02%). In kind it is functional.
Assay [11] has as its system A549. Briefly: Induction of apoptosis in human A549 cells assessed as necrotic cells at 5 uM after 24 hrs by annexin V-FITC/propidium iodide staining-based flow cytometry (reference value: 2.76%). The assay is classed as functional.
Assay [12] concerns A549. As to the kind of experiment: Antitumor activity against human A549 cells xenografted in ig dosed BALB/c nude mouse assessed as tumor growth inhibition measured on day 16. In kind it is functional, organism-based. In short, it runs like this:
as §1

Assay [13] concerns A549. Briefly: Induction of apoptosis in human A549 cells early apoptotic cells at 10 uM after 24 hrs by annexin V-FITC/propidium iodide staining-based flow cytometry (reference value: 0.73 %). In kind it is functional.
Assay [14] concerns A549. As to the kind of experiment: Induction of apoptosis in human A549 cells early apoptotic cells at 5 uM after 24 hrs by annexin V-FITC/propidium iodide staining-based flow cytometry (reference value: 0.73 %). The assay is classed as functional.
Assay [15] has as its system A549. As to the kind of experiment: Effect on chromosomal alteration in human A549 cells at 10 uM after 22 hrs by DAPI/FITC staining-based laser fluorescence confocal microscopic analysis. The assay is classed as functional, cell-based. The procedure, abridged: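 Confocal imaging of A549 cells exposed for 22 h to compound or vehicle (0.2% DMSO final), added at 70% confluency after overnight growth. Fixation followed by 0.5% Triton X-100 permeabilization and 10% goat serum blocking; tubulin stained with FITC anti-α-tubulin (1:100, 2 h, 37 °C), nuclei counterstained with DAPI. Wide-field images taken at 10–15 random slide locations.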

Assay [16] concerns A549. As to the kind of experiment: Effect on chromosomal alteration in human A549 cells at 10 uM after 22 hrs by DAPI/FITC staining-based laser fluorescence confocal microscopic analysis.

Structures are written as SMILES. The source made the active and inactive calls. No cut-off for these calls is given here.

The IC50 is the concentration that inhibits the measured activity by half. The low end stands for greater potency, the high end for weaker potency.

Consider `COc1cc([C@@H]2C[C@]2(CO)C(=O)Nc2ccccc2Cl)cc(OC)c1OC`, for which the Activity is recorded as 78.8% in the assay with A549 [1]; 53.1% in the assay with A549 [2]; 60.85% in the assay on A549 [4]; 51.68% with A549 [5]; 10.29% in the assay on A549 [6]; 9.85% with A549 [7]. The Activity on Tubulin (Homo sapiens) came out at 24.3%; in the assay on A549 [10] it was 2.99%; in the assay on A549 [11], 2.04%; in the assay with A549 [13] it was 55.23%; in the assay with A549 [14], 37.4%. Besides, the inhibition in vivo at 100 mg/kg with A549 [3] is 44.6%. Also, the IC50 in the assay with SW480 stood at 13.2 µM; with HeLa, 8.1 µM. Further, the viability at 5 µM in the assay with A549 [8] was determined as 59%. Moreover, in the assay on A549 [9], the viability at 1 µM was determined as 80.2%. The TGI entry with A549 [12] is “Dose-dependent effect”. Moreover, the result in the assay on A549 [15] and with A549 [16] was Active.
